# Measured values from different studies.
# Protocols differ between the studies behind these lines.
# Target: Serine/threonine-protein kinase Chk1 (CHEK1, Homo sapiens, UniProt O14757)
# Residues used in one study (O14757 1-476): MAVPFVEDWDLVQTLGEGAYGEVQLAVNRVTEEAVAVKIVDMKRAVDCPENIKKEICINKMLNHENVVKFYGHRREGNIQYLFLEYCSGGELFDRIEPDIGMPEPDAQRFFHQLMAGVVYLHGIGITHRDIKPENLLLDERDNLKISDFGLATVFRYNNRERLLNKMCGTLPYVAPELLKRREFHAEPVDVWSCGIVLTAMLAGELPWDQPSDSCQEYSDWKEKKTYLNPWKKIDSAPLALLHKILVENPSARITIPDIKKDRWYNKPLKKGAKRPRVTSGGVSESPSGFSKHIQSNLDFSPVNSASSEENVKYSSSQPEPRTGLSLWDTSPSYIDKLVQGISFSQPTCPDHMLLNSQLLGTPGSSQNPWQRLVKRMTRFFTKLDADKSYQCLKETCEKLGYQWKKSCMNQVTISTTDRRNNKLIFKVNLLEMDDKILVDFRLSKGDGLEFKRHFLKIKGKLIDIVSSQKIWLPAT
SMILES,effect on,technique,tested at,remaining binding [%]
Cc1nc(C2CCN(C(=O)c3ccc(OC(F)(F)F)cc3N)CC2)c2ncc(N3CCN(C)CC3)cc2n1,cell-free assay,competition with immobilised ligand,1 µM,100
Cc1cnn2ncc(-c3ccnc(N(C)C)n3)c2c1,binding,,1 µM,100
c1cncc(-c2cccc(Nc3nccc(NC4CCCCC4)n3)c2)c1,binding,competition with immobilised ligand,10 µM,94
CCc1ccccc1C(=O)Nc1n[nH]c2c(C)c(F)c(C3C(C#N)=C(C)N(C)C(C)=C3C#N)cc12,cell-free assay,competition with immobilised ligand,1 µM,91
CN(c1nccc(-c2cnn3ncccc23)n1)C1CC1,binding,,1 µM,78
COc1cnc(Nc2cccc(S(N)(=O)=O)c2)nc1N1CCN(c2ccccc2)C(=O)C1,binding,competition with immobilised ligand,1 µM,100
Cc1cc(-n2nc(Cc3cc(F)cc(C(F)(F)F)c3)nc2C)ccc1C(N)=O,cell-free assay,competition with immobilised ligand,1 µM,100
CN(C)c1ncc(F)c(-c2cnn3ncccc23)n1,binding,,1 µM,87
O=C(NCCCN1CCOCC1)c1ccc(Nc2ncc(Cl)c(-c3ccc(Cl)s3)n2)cc1,binding,competition with immobilised ligand,1 µM,57
O=C(NCCCC1CCCCC1)c1ccc(CNC(=O)c2cnn(-c3ccccc3)c2C(F)(F)F)cc1,cell-free assay,competition with immobilised ligand,0.1 µM,100
O=C(NCC1CCOCC1)c1n[nH]cc1NC(=O)c1c(F)cccc1F,binding,competition with immobilised ligand,1 µM,100
CN(CCCC(F)(F)F)c1nccc(-c2cnn3ncccc23)n1,binding,,1 µM,100
C[C@@H]1CN(c2ccc3ncc(-c4ccc5[nH]nc(C6CC6)c5c4)n3n2)C[C@H](C)O1,binding,competition with immobilised ligand,0.5 µM,100
CC(=O)N1CCC(c2ccc(C(=O)NC(=N)N)cc2C(F)(F)F)CC1,cell-free assay,competition with immobilised ligand,1 µM,95
O=C(NCCCN1CCOCC1)c1ccc(Nc2nccc(-c3cc4ccccc4s3)n2)cc1,binding,competition with immobilised ligand,1 µM,100
N[C@@H]1CCN(c2nccc(-c3cnn4ncccc34)n2)C1,binding,,1 µM,100
Cc1cnc(Nc2ccc(C(=O)N3CCC(N4CCCC4)CC3)cc2)nc1-c1cc2ccccc2s1,binding,competition with immobilised ligand,1 µM,33
C[C@@H]1CCN(c2nccc(-c3cnn4ncccc34)n2)C1,binding,,1 µM,100
CC(C)CC(=O)N1CCc2nc(-c3ccc(Br)cc3)nc(N(C)Cc3ccccc3)c2C1,cell-free assay,competition with immobilised ligand,0.1 µM,100
FC(F)(F)Oc1cccc(-c2cnc3ccc(-c4ccncc4)nn23)c1,cell-free assay,competition with immobilised ligand,5 µM,100
Cc1cc(C)c(-n2ccn3nc(-c4cccnc4)cc23)cc1NC(=O)c1cc(C#N)cc(S(F)(F)(F)(F)F)c1,cell-free assay,competition with immobilised ligand,0.1 µM,86
N#Cc1ccccc1CSc1nnc2c(n1)[nH]c1ccccc12,binding,competition with immobilised ligand,10 µM,87
Nc1ncc2c(n1)-c1c([nH]c3ccc(C#CC4CC4)cc13)CCCC2,binding,competition with immobilised ligand,1 µM,97
